Experimental data as given in PMC5432128 (Environment international, 2017).
Converted amounts (≈) assume the structure as drawn. “And” between values parts separate entries of the source, which are not always exact repeats. Equal values may be shown once. Read-outs that look alike come from different tables or passages of the source.

Key:
mice = settings: 4.5 mg/kg body weight (bw)/day for 13 weeks; ref Hamernik 1998; cited from earlier work
rats = settings: in particular females; low doses (3.4 mg/kg bw); ref Hamernik 1998; cited from earlier work
[1] = in certain conditions; ref Gunasekara et al. 2007; cited from earlier work
[2] = tested on: second instar larvae of S. frugiperda; assay: Insect bioassay, diet surface contamination method; assay type: in vivo; settings: for mortality / insecticidal activity: 2nd instar larvae, doses as high as 100 μg/mL (24-fold higher than fipronil LC50)
dogs = settings: diet, up to 3 mg/kg bw/day; ref Hamernik 1998; Woodward 2012; cited from earlier work
α1β3γ2L GABAA receptors = α1β3γ2L GABAA receptors (Homo sapiens, UniProt P14867+P18507+P28472); assay type: cell-based; settings: for EC50: 25 μM GABA, -80 mV
Sequence of α1β3γ2L GABAA receptors (P14867 28-456): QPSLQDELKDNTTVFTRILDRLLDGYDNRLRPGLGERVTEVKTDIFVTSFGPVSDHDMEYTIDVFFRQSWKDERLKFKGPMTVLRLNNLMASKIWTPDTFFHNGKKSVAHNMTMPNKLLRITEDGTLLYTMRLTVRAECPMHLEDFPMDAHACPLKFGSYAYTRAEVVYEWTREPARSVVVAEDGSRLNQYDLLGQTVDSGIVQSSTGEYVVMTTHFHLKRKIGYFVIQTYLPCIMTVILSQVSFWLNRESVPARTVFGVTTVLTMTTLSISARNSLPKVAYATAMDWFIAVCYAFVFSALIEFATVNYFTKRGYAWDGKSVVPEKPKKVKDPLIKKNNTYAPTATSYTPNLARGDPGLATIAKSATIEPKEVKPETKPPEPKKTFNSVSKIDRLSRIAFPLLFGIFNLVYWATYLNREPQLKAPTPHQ
Sequence of α1β3γ2L GABAA receptors (P28472 26-473): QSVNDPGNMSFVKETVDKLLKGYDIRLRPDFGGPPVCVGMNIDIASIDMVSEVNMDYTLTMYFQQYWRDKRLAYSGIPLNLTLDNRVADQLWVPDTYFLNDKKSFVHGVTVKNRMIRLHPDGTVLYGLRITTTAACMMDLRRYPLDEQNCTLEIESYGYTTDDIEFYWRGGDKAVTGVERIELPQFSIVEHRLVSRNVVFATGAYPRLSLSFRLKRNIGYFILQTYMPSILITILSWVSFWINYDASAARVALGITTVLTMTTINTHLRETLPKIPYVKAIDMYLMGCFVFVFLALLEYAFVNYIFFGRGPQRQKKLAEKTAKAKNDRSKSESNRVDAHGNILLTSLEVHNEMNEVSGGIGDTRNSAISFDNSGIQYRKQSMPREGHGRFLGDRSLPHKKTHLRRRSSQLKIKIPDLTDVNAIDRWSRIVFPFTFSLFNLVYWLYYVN
Sequence of α1β3γ2L GABAA receptors (P18507 40-475): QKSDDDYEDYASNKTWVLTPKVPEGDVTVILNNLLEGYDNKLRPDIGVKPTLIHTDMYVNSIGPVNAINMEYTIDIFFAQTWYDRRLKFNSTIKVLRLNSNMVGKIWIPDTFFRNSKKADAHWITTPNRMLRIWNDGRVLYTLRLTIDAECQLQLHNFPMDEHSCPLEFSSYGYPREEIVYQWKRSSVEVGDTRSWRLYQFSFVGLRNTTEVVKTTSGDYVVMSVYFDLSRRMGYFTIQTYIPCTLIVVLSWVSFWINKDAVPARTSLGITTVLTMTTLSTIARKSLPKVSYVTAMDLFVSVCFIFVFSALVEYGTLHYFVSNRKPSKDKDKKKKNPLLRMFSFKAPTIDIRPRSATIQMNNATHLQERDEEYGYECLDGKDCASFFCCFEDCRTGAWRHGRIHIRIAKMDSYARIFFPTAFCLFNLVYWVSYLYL

[3] = urine of fipronil-treated rats; ref McMahen et al. 2015; cited from earlier work
[4] = cited from earlier work; for recovery of radioactivity in the urine: rats, ref Powles et al. 1992
LC/MS/MS Method 2 = assay type: in vivo; settings: EPA group, this study; for Conc sulfone, LOQ 10 ng/mL: rat urine; for concentration at 2 weeks: rat, urine, oral, Conc sulfone, LOQ 10 ng/mL
Method in brief: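 Urine came from fipronil-treated rats dosed at 5 or 10 mg/kg, single or repeated daily. Urine (100 μL) was precipitated with cold acetonitrile and centrifuged at 12,500 ×g for 8 min. Supernatant was mixed 1:1 with 10 mM ammonium acetate. HPLC used a C18 column at 30°C with 0.2 mM ammonium acetate methanol/acetonitrile phases, a 50–90% B gradient and flow of 0.4 rising to 0.75 mL/min, then MS/MS.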

LC-MS/MS Method 1 = assay type: in vivo, rat; settings: for concentration at 2 weeks: Conc sulfone, LOQ 1.5 ng/mL
Method in brief: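 Rats received fipronil in diet at 5 or 10 mg/kg daily, for 14 days or one day. Urine was hydrolysed overnight at 37°C with β-glucuronidase/sulfatase in methanol/ammonium acetate pH 5.5. Urine (40 μL) was spiked with CUDA internal standard and centrifugally filtered at 20,000 g. Analysis used UPLC on C18 at 40°C with a water/acetonitrile 0.1% acetic acid gradient at 0.4 mL/min and […] ESI tandem MS.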

[5] = tested on: polyclonal antibodies 2268; assay: Fipronil immunoassay cross-reactivity, serum 2268; assay type: binding; settings: serum 2268, n=4; relative to fipronil
[6] = tested on: polyclonal antibodies 2265; assay: Fipronil immunoassay cross-reactivity, serum 2265; assay type: binding; settings: serum 2265, n=5; relative to fipronil
[7] = inhibitory effective concentration (EC50) on GABA-induced Cl- currents, pre-application at least 3 min, mean ± S.D.

N#Cc1nn(-c2c(Cl)cc(C(F)(F)F)cc2Cl)c(N)c1[S+]([O-])C(F)(F)F (stereo not drawn) [fipronil]
bodyweight gain (mice): reduced bodyweight gains | liver weight (rats): significant increase in liver weight | half-life (t1/2) in the environment [1]: over 100 days | LC50 ([2]; Spodoptera frugiperda): 4.1 µg/mL (≈ 9.38 µM) | mortality at 100 µg/mL ([2]; Spodoptera frugiperda, 12 h): 100% | mortality at 50 µg/mL ([2]; Spodoptera frugiperda, 48 h): 100% | other signs of toxicity observed (dogs): convulsions, head nodding and muscles twitching | weight gain and neurological effects (dogs): did not experience abnormal weight gain or severe neurological effects | EC50 (α1β3γ2L GABAA receptors; [7]): 1.15 nM and 1.2 nM | free fipronil in urine samples [3]: no detectable amount

COC(=N)c1cc(N)n(-c2c(Cl)cc(C(F)(F)F)cc2Cl)n1 [fipronil desulfinyl imidate, methyl 5-amino-1-(2,6-dichloro-4-(trifluoromethyl)phenyl)-1H-pyrazole-3-carbimidate]
mortality / insecticidal activity [2]: did not show any mortality | mortality / insecticidal activity ([2]; listed as imidate derivative): did not show any insecticidal activity | activity on GABAA α1β3γ2L receptor currents (in words) (α1β3γ2L GABAA receptors): approximately as potent to fipronil | EC50 (α1β3γ2L GABAA receptors; [7]): 2.78 nM and 2.8 nM

N#Cc1nn(-c2c(Cl)cc(C(F)(F)F)cc2Cl)c(N)c1[S+]([O-])C(F)(F)F (stereo not drawn) [^14C-fipronil]
recovery of radioactivity in the urine ([4]; repeated dosing over 14 days): 14–16% | recovery of radioactivity in the urine ([4]; single dose at 4 mg/kg): 5.6% | recovery of radioactivity in the urine ([4]; single high dose (150 mg/kg)): 22–30%

N#Cc1nn(-c2c(Cl)cc(C(F)(F)F)cc2Cl)c(N)c1S(=O)(=O)C(F)(F)F [fipronil sulfone]
share among urinary metabolites ([4]; deconjugated and original rat urine, ref Powles et al. (1992)): minor constituent | Conc sulfone, LOQ 10 ng/mL (LC/MS/MS Method 2; fipronil 5 mg/kg repeated): 24 ng/mL | Conc sulfone, LOQ 10 ng/mL (LC/MS/MS Method 2; fipronil 5 mg/kg single): < 10 ng/mL | Conc sulfone, LOQ 10 ng/mL (LC/MS/MS Method 2; fipronil 10 mg/kg single): < 10 ng/mL | concentration at 2 weeks (LC/MS/MS Method 2; 5 mg/kg, fipronil 5 mg/kg repeated): 26 ng/mL | concentration at 2 weeks (LC/MS/MS Method 2; 10 mg/kg, fipronil 10 mg/kg repeated): 23 ng/mL | Conc sulfone, LOQ 1.5 ng/mL (LC-MS/MS Method 1; rat urine, fipronil 5 mg/kg repeated, Method 1): 14 ng/mL | Conc sulfone, LOQ 1.5 ng/mL (LC-MS/MS Method 1; rat urine, fipronil 5 mg/kg repeated, Method 1, listed as sulfone): 17 ng/mL and 14 ng/mL | detection in urine samples (LC-MS/MS Method 1; rat urine, samples 42, 81 and 82): detected only in samples obtained from animals treated with fipronil repeatedly | concentration at 2 weeks (LC-MS/MS Method 1; rat, urine, oral, 5 mg/kg, rat urine, fipronil 5 mg/kg repeated, Method 1): 17 ng/mL | concentration at 2 weeks (LC-MS/MS Method 1; rat, urine, oral, 10 mg/kg, rat urine, fipronil 10 mg/kg repeated, Method 1): 19 ng/mL | concentration in urine samples (LC-MS/MS Method 1; rats treated with fipronil, over all dose groups (abstract)): around 20 ng/mL

N#Cc1nn(-c2c(Cl)cc(C(F)(F)F)cc2Cl)c(N)c1O [hydroxy-fipronil, 5-Amino-1-(2,6-dichloro-4-(trifluoromethyl)phenyl)-4-hydroxy-1H-pyrazole-3-carbonitrile]
Cross-reactivity (CR) [5]: 0.7% | Cross-reactivity (CR) [6]: 3.2% | mortality / insecticidal activity [2]: did not show any mortality | activity on GABAA α1β3γ2L receptor currents (in words) (α1β3γ2L GABAA receptors): did not have a significant inhibitory effect | EC50 (α1β3γ2L GABAA receptors; inhibitory EC50 on GABA-induced Cl- currents): ~1000 nM | EC50 (α1β3γ2L GABAA receptors; [7]): 1000 ± 341 nM | fold higher concentrations to elicit similar current inhibition (α1β3γ2L GABAA receptors; relative to fipronil and fipronil desulfinyl imidate): ≤ 1000 fold | Conc FipOH, LOQ 0.4 ng/mL (LC-MS/MS Method 1; rat urine, fipronil 5 mg/kg single, Method 1, listed as FipOH): 23 ng/mL and 24 ng/mL | Conc FipOH, LOQ 0.4 ng/mL (LC-MS/MS Method 1; rat urine, fipronil 10 mg/kg single, Method 1): 14 ng/mL | difference in metabolite concentration, two weeks treatment vs single treatment (LC-MS/MS Method 1; rat urine, same doses 5 or 10 mg/kg): 80 to 700 times | concentration detected in the samples before and after enzymatic hydrolysis (LC-MS/MS Method 1; rat urine, β-glucuronidase/sulfatase, table S4): did not change significantly | concentration at 14 days (LC-MS/MS Method 1; rat, urine, oral, 10 mg/kg, Conc FipOH, LOQ 0.4 ng/mL, rat urine, fipronil 10 mg/kg repeated (14 days), Method 1): 10200 ng/mL | concentration in the urine (LC-MS/MS Method 1; rats, single fipronil dose of 5 or 10 mg/kg): about 20 ng/mL
